“And” between values parts separate entries of the source, which are not always exact repeats. Equal values may be shown once.
Test system: Fibroblast
Assay: Multiplex assay against human fibroblast
Type: toxicity, cell-based
How it was run: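 Phenotypes for tubulin, mitochondrial mass and membrane permeability are expressed as per cents of healthy-nucleus cells. Cells were stained live at seeding with Hoechst33342, BioTracker Green Microtubule Cytoskeleton Dye, MitoTracker Red and Annexin V Alexa Fluor 680, then imaged after compound addition on a CQ1 microscope at 37°C and 5% CO2. Machine-learning gating in CellPathfinder separated Hoechst high-intensity objects from normal cells, divided normal cells by nuclear state (healthy, pyknosed, fragmented) and divided pyknosed cells into mitotic or apoptotic.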

[1] = 12 h, 1 µM, compound concentration 1 uM
[2] = 12 h, 10 µM, compound concentration 10 uM
[3] = 24 h, 1 µM, compound concentration 1 uM
[4] = 24 h, 10 µM, compound concentration 10 uM
[5] = 48 h, 1 µM, compound concentration 1 uM
[6] = 48 h, 10 µM, compound concentration 10 uM

CC(C)C[C@H](CO)Nc1nc(S[C@@H](C)c2ccccc2)nc2nc(N)sc12 [AZD-8797]
Population Apoptotic (%) [1]: 25% and 31%
Population Fragmented Nuclei (%) [1]: 23% and 22%
Population Healthy Nuclei (%) [1]: 62% and 55%
Population Hoechst High Intensity Objects (%) [1]: 1% and 4%
Population Mitochondria Different-Phenotype (%) [1]: 3% and 6%
Population Mitotic Cells (%) [1]: 75% and 68%
Population Normal (%) [1]: 98% and 95%
Population Pyknosed Nuclei (%) [1]: 13% and 21%
Population Tubulin-Different-Phenotype (%) [1]: 23% and 46%
Total Cell Count [1]: 146 and 92
Population Apoptotic (%) [2]: 38% and 36%
Population Fragmented Nuclei (%) [2]: 18% and 36%
Population Healthy Nuclei (%) [2]: 64% and 41%
Population Hoechst High Intensity Objects (%) [2]: 3% and 5%
Population Membrane Permeable-Phenotype (%) [2]: 0% and 10%
Population Mitotic Cells (%) [2]: 61% and 64%
Population Normal (%) [2]: 96% and 94%
Population Pyknosed Nuclei (%) [2]: 17% and 21%
Population Tubulin-Different-Phenotype (%) [2]: 46% and 66%
Total Cell Count [2]: 156 and 122
Population Apoptotic (%) [3]: 44% and 31%
Population Fragmented Nuclei (%) [3]: 15% and 29%
Population Healthy Nuclei (%) [3]: 69% and 54%
Population Hoechst High Intensity Objects (%) [3]: 1% and 0%
Population Mitochondria Different-Phenotype (%) [3]: 1% and 3%
Population Mitotic Cells (%) [3]: 55% and 68%
Population Normal (%) [3]: 98% and 99%
Population Pyknosed Nuclei (%) [3]: 14% and 15%
Population Tubulin-Different-Phenotype (%) [3]: 24% and 46%
Total Cell Count [3]: 124 and 103
Population Apoptotic (%) [4]: 57% and 33%
Population Fragmented Nuclei (%) [4]: 21% and 42%
Population Healthy Nuclei (%) [4]: 66% and 38%
Population Hoechst High Intensity Objects (%) [4]: 1% and 2%
Population Membrane Permeable-Phenotype (%) [4]: 0% and 8%
Population Mitochondria Different-Phenotype (%) [4]: 15% and 25%
Population Mitotic Cells (%) [4]: 42% and 66%
Population Normal (%) [4]: 98% and 97%
Population Pyknosed Nuclei (%) [4]: 12% and 19%
Population Tubulin-Different-Phenotype (%) [4]: 38% and 85%
Total Cell Count [4]: 168 and 126
Population Apoptotic (%) [5]: 50% and 47%
Population Fragmented Nuclei (%) [5]: 25% and 30%
Population Healthy Nuclei (%) [5]: 60% and 48%
Population Hoechst High Intensity Objects (%) [5]: 1% and 4%
Population Membrane Permeable-Phenotype (%) [5]: 1% and 4%
Population Mitochondria Different-Phenotype (%) [5]: 1% and 4%
Population Mitotic Cells (%) [5]: 50% and 52%
Population Normal (%) [5]: 98% and 95%
Population Pyknosed Nuclei (%) [5]: 13% and 20%
Total Cell Count [5]: 135 and 95
Population Apoptotic (%) [6]: 60% and 35%
Population Fragmented Nuclei (%) [6]: 25% and 45%
Population Healthy Nuclei (%) [6]: 65% and 40%
Population Hoechst High Intensity Objects (%) [6]: 2% and 1%
Population Membrane Permeable-Phenotype (%) [6]: 0% and 12%
Population Mitochondria Different-Phenotype (%) [6]: 13% and 18%
Population Mitotic Cells (%) [6]: 40% and 64%
Population Normal (%) [6]: 97% and 98%
Population Pyknosed Nuclei (%) [6]: 9% and 14%
Population Tubulin-Different-Phenotype (%) [6]: 35% and 89%
Total Cell Count [6]: 168 and 121

COc1cc2nc(N3CCN(C(=O)c4ccco4)CC3)nc(N)c2cc1OC.Cl [PRAZOSIN HYDROCHLORIDE]
Population Apoptotic (%) [1]: 38% and 49%
Population Fragmented Nuclei (%) [1]: 22% and 20%
Population Healthy Nuclei (%) [1]: 57% and 52%
Population Hoechst High Intensity Objects (%) [1]: 1% and 4%
Population Membrane Permeable-Phenotype (%) [1]: 1% and 5%
Population Mitochondria Different-Phenotype (%) [1]: 1% and 7%
Population Mitotic Cells (%) [1]: 61% and 50%
Population Normal (%) [1]: 98% and 95%
Population Pyknosed Nuclei (%) [1]: 19% and 27%
Population Tubulin-Different-Phenotype (%) [1]: 26% and 46%
Total Cell Count [1]: 174 and 194
Population Apoptotic (%) [2]: 44% and 31%
Population Fragmented Nuclei (%) [2]: 23% and 35%
Population Healthy Nuclei (%) [2]: 64% and 42%
Population Hoechst High Intensity Objects (%) [2]: 1% and 5%
Population Membrane Permeable-Phenotype (%) [2]: 0% and 9%
Population Mitochondria Different-Phenotype (%) [2]: 7% and 3%
Population Mitotic Cells (%) [2]: 56% and 68%
Population Normal (%) [2]: 98% and 94%
Population Pyknosed Nuclei (%) [2]: 12% and 21%
Population Tubulin-Different-Phenotype (%) [2]: 49% and 65%
Total Cell Count [2]: 198 and 155
Population Apoptotic (%) [3]: 50% and 45%
Population Fragmented Nuclei (%) [3]: 20%
Population Healthy Nuclei (%) [3]: 63% and 57%
Population Hoechst High Intensity Objects (%) [3]: 2% and 7%
Population Membrane Permeable-Phenotype (%) [3]: 0% and 12%
Population Mitochondria Different-Phenotype (%) [3]: 2% and 3%
Population Mitotic Cells (%) [3]: 50% and 54%
Population Normal (%) [3]: 97% and 92%
Population Pyknosed Nuclei (%) [3]: 15% and 21%
Population Tubulin-Different-Phenotype (%) [3]: 28% and 58%
Total Cell Count [3]: 181 and 185
Population Apoptotic (%) [4]: 46% and 61%
Population Fragmented Nuclei (%) [4]: 23% and 35%
Population Healthy Nuclei (%) [4]: 69% and 49%
Population Hoechst High Intensity Objects (%) [4]: 3% and 7%
Population Membrane Permeable-Phenotype (%) [4]: 0% and 10%
Population Mitochondria Different-Phenotype (%) [4]: 6% and 11%
Population Mitotic Cells (%) [4]: 53% and 38%
Population Normal (%) [4]: 96% and 92%
Population Pyknosed Nuclei (%) [4]: 6% and 15%
Population Tubulin-Different-Phenotype (%) [4]: 45% and 73%
Total Cell Count [4]: 201 and 152
Population Apoptotic (%) [5]: 52% and 66%
Population Fragmented Nuclei (%) [5]: 24% and 29%
Population Healthy Nuclei (%) [5]: 62% and 56%
Population Hoechst High Intensity Objects (%) [5]: 3%
Population Membrane Permeable-Phenotype (%) [5]: 0% and 8%
Population Mitochondria Different-Phenotype (%) [5]: 1% and 6%
Population Mitotic Cells (%) [5]: 47% and 33%
Population Normal (%) [5]: 96%
Population Pyknosed Nuclei (%) [5]: 13% and 14%
Population Tubulin-Different-Phenotype (%) [5]: 22% and 57%
Total Cell Count [5]: 182 and 197
Population Apoptotic (%) [6]: 66% and 46%
Population Fragmented Nuclei (%) [6]: 25% and 42%
Population Healthy Nuclei (%) [6]: 68% and 49%
Population Hoechst High Intensity Objects (%) [6]: 1% and 5%
Population Membrane Permeable-Phenotype (%) [6]: 0% and 5%
Population Mitochondria Different-Phenotype (%) [6]: 4% and 5%
Population Mitotic Cells (%) [6]: 33% and 53%
Population Normal (%) [6]: 98% and 94%
Population Pyknosed Nuclei (%) [6]: 6% and 8%
Population Tubulin-Different-Phenotype (%) [6]: 32% and 48%
Total Cell Count [6]: 201 and 170

O=C(O)CCC/C=C\CC1C(O)CC(O)C1/C=C/C(O)COc1cccc(Cl)c1 (centres undefined) [CLOPROSTENOL]
Population Apoptotic (%) [1]: 41% and 20%
Population Fragmented Nuclei (%) [1]: 15% and 22%
Population Healthy Nuclei (%) [1]: 68% and 52%
Population Hoechst High Intensity Objects (%) [1]: 0% and 2%
Population Membrane Permeable-Phenotype (%) [1]: 0% and 8%
Population Mitochondria Different-Phenotype (%) [1]: 2%
Population Mitotic Cells (%) [1]: 58% and 80%
Population Normal (%) [1]: 100% and 97%
Population Pyknosed Nuclei (%) [1]: 15% and 25%
Population Tubulin-Different-Phenotype (%) [1]: 22% and 52%
Total Cell Count [1]: 153 and 141
Population Apoptotic (%) [2]: 38% and 23%
Population Fragmented Nuclei (%) [2]: 23%
Population Healthy Nuclei (%) [2]: 58% and 43%
Population Hoechst High Intensity Objects (%) [2]: 12% and 4%
Population Membrane Permeable-Phenotype (%) [2]: 0% and 11%
Population Mitochondria Different-Phenotype (%) [2]: 4% and 9%
Population Mitotic Cells (%) [2]: 61% and 76%
Population Normal (%) [2]: 87% and 95%
Population Pyknosed Nuclei (%) [2]: 18% and 34%
Population Tubulin-Different-Phenotype (%) [2]: 31% and 53%
Total Cell Count [2]: 212 and 105
Population Apoptotic (%) [3]: 41% and 18%
Population Fragmented Nuclei (%) [3]: 19% and 27%
Population Healthy Nuclei (%) [3]: 62% and 49%
Population Hoechst High Intensity Objects (%) [3]: 0% and 3%
Population Membrane Permeable-Phenotype (%) [3]: 1% and 7%
Population Mitochondria Different-Phenotype (%) [3]: 3% and 5%
Population Mitotic Cells (%) [3]: 58% and 81%
Population Normal (%) [3]: 99% and 96%
Population Pyknosed Nuclei (%) [3]: 18% and 23%
Population Tubulin-Different-Phenotype (%) [3]: 26% and 53%
Total Cell Count [3]: 161 and 144
Population Apoptotic (%) [4]: 41% and 59%
Population Fragmented Nuclei (%) [4]: 24% and 28%
Population Healthy Nuclei (%) [4]: 57% and 50%
Population Hoechst High Intensity Objects (%) [4]: 12% and 3%
Population Membrane Permeable-Phenotype (%) [4]: 2% and 7%
Population Mitochondria Different-Phenotype (%) [4]: 3%
Population Mitotic Cells (%) [4]: 58% and 40%
Population Normal (%) [4]: 87% and 96%
Population Pyknosed Nuclei (%) [4]: 18% and 21%
Population Tubulin-Different-Phenotype (%) [4]: 24% and 57%
Total Cell Count [4]: 218 and 107
Population Apoptotic (%) [5]: 65% and 36%
Population Fragmented Nuclei (%) [5]: 21% and 37%
Population Healthy Nuclei (%) [5]: 59% and 43%
Population Hoechst High Intensity Objects (%) [5]: 2% and 3%
Population Membrane Permeable-Phenotype (%) [5]: 2% and 12%
Population Mitochondria Different-Phenotype (%) [5]: 2% and 10%
Population Mitotic Cells (%) [5]: 34% and 64%
Population Normal (%) [5]: 97% and 96%
Population Pyknosed Nuclei (%) [5]: 19% and 18%
Population Tubulin-Different-Phenotype (%) [5]: 25% and 63%
Total Cell Count [5]: 156 and 137
Population Apoptotic (%) [6]: 46% and 55%
Population Fragmented Nuclei (%) [6]: 25% and 41%
Population Healthy Nuclei (%) [6]: 57% and 49%
Population Hoechst High Intensity Objects (%) [6]: 13% and 8%
Population Membrane Permeable-Phenotype (%) [6]: 0% and 4%
Population Mitochondria Different-Phenotype (%) [6]: 2% and 4%
Population Mitotic Cells (%) [6]: 53% and 44%
Population Normal (%) [6]: 86% and 91%
Population Pyknosed Nuclei (%) [6]: 16% and 9%
Population Tubulin-Different-Phenotype (%) [6]: 30% and 61%
Total Cell Count [6]: 205 and 108

Source: ChEMBL document CHEMBL5724801, “EUbOPEN Chemogenomics Library - Multiplex” (2024)
